Shown are actives, neighbours in structure and some others; about 2.9% of the full set was active somewhere.
SENP7 inh: SENP7 protease inhibition; AID 434973; recombinant SENP7, Z-RLRGG-aminoluciferin luminescence, 40 min; Q9BQF6; inhibition, % at 5 µM; actives 1.5% (n = 330,000);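 active = inhibition above about 50% at the single test dose, limit read from the data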
Target sequence (Q9BQF6 706-1050 limits assumed): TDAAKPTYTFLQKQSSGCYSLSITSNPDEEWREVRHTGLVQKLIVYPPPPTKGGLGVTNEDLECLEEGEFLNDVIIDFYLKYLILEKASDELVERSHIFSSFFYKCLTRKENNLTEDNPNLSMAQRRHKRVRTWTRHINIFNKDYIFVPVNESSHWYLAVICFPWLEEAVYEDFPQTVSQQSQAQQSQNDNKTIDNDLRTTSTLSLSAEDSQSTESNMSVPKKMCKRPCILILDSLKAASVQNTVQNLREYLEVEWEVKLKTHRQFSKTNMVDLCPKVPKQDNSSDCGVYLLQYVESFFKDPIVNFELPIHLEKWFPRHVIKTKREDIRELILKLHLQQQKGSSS
HSP90 refold inh: inhibitors of HSP90 luciferase refolding in rabbit reticulocyte lysate. luciferase refolding luminescence, 3 h. inhibition, % at 5.6 µM. actives 0.91% (n = 290,000). AID 1789;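 active = inhibition above the screen-wide mean plus 3 SD, computed separately per campaign, cut at about 16% in these data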;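 also: inhibitors lower the luminescence because luciferase stays unfolded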
SENP8 block-1: SENP8 protease inhibition; Q96LD8; purified SENP8, Z-RLRGG-aminoluciferin cleavage, luminescence; inhibition, % at 10 µM; actives 1.2% (n = 330,000); in the data active = inhibition above about 50%
SENP6 block: inhibitors of human SENP6 protease; Recombinant SENP6 catalytic domain, aminoluciferin luminescence; inhibition, % at 10 µM; actives 1.8% (n = 330,000);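 active = inhibition above about 50% at the single tested dose, limit read from the data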
SENP1 FRET inh: blocks the human SENP1 SUMO protease catalytic domain; Q9P0U3; recombinant SENP1 catalytic domain, CyPet-SUMO1-YPet FRET cleavage; actives 0.21% (n = 360,000); inhibition, % at 10 µM;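 active = inhibition at least 30% at 10 µM, raw YFP signal under a set limit, fluorescence ratio 0.5 to 1.5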
Target sequence (Q9P0U3 419-644 limits assumed): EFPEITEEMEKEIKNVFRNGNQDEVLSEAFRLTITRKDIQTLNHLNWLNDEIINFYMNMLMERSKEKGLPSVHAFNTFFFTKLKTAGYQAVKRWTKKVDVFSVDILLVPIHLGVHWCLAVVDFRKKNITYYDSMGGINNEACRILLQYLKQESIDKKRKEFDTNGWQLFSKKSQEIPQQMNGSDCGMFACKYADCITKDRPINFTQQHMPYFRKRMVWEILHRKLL
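material = recombinant human SENP1 catalytic domain, His6-tagged | quantity = 20 pM enzyme | reagent = 25 nM SUMO1 FRET substrate | compound dosing = 10 µM single point, 0.5% DMSO | timing = 50 min enzyme reaction, room temperature, light-protected | detection = FRET, CFP and YFP emission | control set = no-enzyme low, enzyme-DMSO high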
SENP8 block-2: inhibitors of human SENP8 protease; Q96LD8; recombinant SENP8, Nedd8 substrate fluorescence; inhibition, % at 20 µM; actives 0.64% (n = 360,000); AID 602440; in the data active = inhibition mostly above about 40%, no sharp cut-off; inactive = mostly below about 27%
HSP90 confirm: HSP90 inhibition, confirmation assay; shares compounds with HSP90 refold inh; rabbit reticulocyte lysate, luciferase refolding luminescence, 3 h; inhibition, % at 5.9 µM; actives 64% (n = 2,300); in the data active = inhibition above about 18%
luciferase ctr: blocks native firefly luciferase in HSP90 counter-screen. AID 1847. inhibition, % at 5.9 µM. shares compounds with HSP90 refold inh. actives 48% (n = 2,300). purified native firefly luciferase, luminescence;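 active = inhibition above the mean inhibition of all tested sample wells plus 3 SD, cut at about 10% in these data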
Hits are given with their value; ! = repeats disagree.

Screening C[C@@H]1CN([C@@H](C)CO)C(=O)CCCn2nncc2CO[C@@H]1CN(C)C(=O)Nc1ccnc(N2CCOCC2)c1 returned SENP1 FRET inh inactive and SENP8 block-2 inactive.
Screening O=C(CSc1nc2ccccc2s1)N/N=C/c1ccccc1C(=O)O returned SENP7 inh inactive, HSP90 refold inh 18, SENP8 block-1 inactive, SENP6 block inactive, SENP1 FRET inh inactive, SENP8 block-2 inactive, HSP90 confirm inactive and luciferase ctr inactive.
Screening COc1cccc(NC(=O)CN(C)C(=O)CC2CC3CCC2C3)c1 (centres undefined) returned SENP7 inh inactive, SENP8 block-1 inactive, SENP6 block inactive, SENP1 FRET inh inactive and SENP8 block-2 inactive.
For COc1ccc(NC(=O)OC(CN2CCCCC2)C(F)(F)F)cc1 (centres undefined) the results were SENP7 inh inactive, HSP90 refold inh 18, SENP8 block-1 inactive, SENP6 block inactive, SENP1 FRET inh inactive, SENP8 block-2 inactive, HSP90 confirm inactive and luciferase ctr inactive.
For CC(=O)N(C)/C=C1\Sc2ccccc2C1=O the results were SENP7 inh inactive, HSP90 refold inh 36, SENP8 block-1 inactive, SENP6 block inactive, SENP1 FRET inh inactive, SENP8 block-2 inactive, HSP90 confirm inactive and luciferase ctr inactive.
Fc1ccccc1OCCSc1nnnn1-c1ccccc1 was read as SENP7 inh inactive, HSP90 refold inh 25, SENP8 block-1 inactive, SENP6 block inactive, SENP1 FRET inh inactive, SENP8 block-2 inactive, HSP90 confirm 29 and luciferase ctr inactive.
Screening CC(C)CN(C(=O)CCCOc1ccc(Cl)cc1Cl)c1c(N)n(Cc2ccccc2)c(=O)[nH]c1=O returned SENP7 inh inactive, SENP8 block-1 inactive, SENP6 block inactive, SENP1 FRET inh inactive and SENP8 block-2 inactive.
`CCOC(=O)CCc1cnccc1-c1cccc(OC)c1O` gave SENP7 inh inactive, SENP8 block-1 inactive, SENP6 block inactive, SENP1 FRET inh inactive and SENP8 block-2 inactive.
`CCOC(=O)CN1C(=O)S/C(=C/C=C/c2ccc(N(C)C)cc2)C1=O` gave SENP7 inh inactive, HSP90 refold inh 39.2, SENP8 block-1 inactive, SENP6 block inactive, SENP1 FRET inh inactive, SENP8 block-2 inactive, HSP90 confirm inactive and luciferase ctr inactive.
Screening O=S(=O)(Nc1cc(S(=O)(=O)N2CCOCC2)ccc1NCC1CCCO1)c1ccc(F)cc1 (centres undefined) returned SENP7 inh inactive, SENP8 block-1 inactive, SENP6 block inactive, SENP1 FRET inh inactive and SENP8 block-2 inactive.
Screening O=C(c1ccc(N2CCOCC2)cc1)c1cccs1 returned SENP7 inh inactive, HSP90 refold inh 18, SENP8 block-1 inactive, SENP6 block inactive, SENP1 FRET inh inactive, SENP8 block-2 inactive, HSP90 confirm 42 and luciferase ctr 21.
Screening O/N=C/c1nc2cc(Cl)ccc2o1 returned SENP7 inh inactive, HSP90 refold inh inactive, SENP8 block-1 inactive, SENP6 block inactive, SENP1 FRET inh inactive and SENP8 block-2 inactive.
CC(Oc1ccccc1)C(=O)Nc1ccc(S(=O)(=O)Nc2nccs2)cc1 (centres undefined) was read as SENP7 inh inactive, HSP90 refold inh 41, SENP8 block-1 inactive, SENP6 block inactive, SENP1 FRET inh inactive, SENP8 block-2 inactive, HSP90 confirm inactive and luciferase ctr inactive.
O=C(O)c1ccc2nc(CO)[nH]c2c1 was read as SENP7 inh inactive, HSP90 refold inh 36, SENP8 block-1 inactive, SENP6 block inactive, SENP1 FRET inh inactive, SENP8 block-2 inactive, HSP90 confirm 20 and luciferase ctr inactive.
For Cc1ccc(C2=NCN(c3ccc(C(=O)O)cc3)C(=S)N2)cc1 the results were SENP7 inh inactive, HSP90 refold inh 22, SENP8 block-1 inactive, SENP6 block inactive, HSP90 confirm 18 and luciferase ctr inactive.
For CC1(C)CC(=O)C/C(=N/Nc2nc3ccccc3s2)C1 the results were SENP7 inh inactive, HSP90 refold inh 22.3, SENP8 block-1 inactive, SENP6 block inactive, SENP1 FRET inh inactive, SENP8 block-2 inactive, HSP90 confirm inactive and luciferase ctr inactive.
Screening Cc1[nH]c(C)c(S(=O)(=O)NCCc2ccc(S(N)(=O)=O)cc2)c1C(=O)N1CCCC1 returned SENP7 inh inactive, HSP90 refold inh inactive, SENP8 block-1 inactive, SENP6 block inactive, SENP1 FRET inh inactive and SENP8 block-2 inactive.
O=C(CN1C(=O)NC2(CCCCC2)C1=O)Nc1ccc(Cl)cc1 was read as SENP7 inh inactive, SENP8 block-1 inactive, SENP6 block inactive, SENP1 FRET inh inactive and SENP8 block-2 inactive.
For COc1ccc(C(=O)NNC(=O)C(=O)NC2CCCCC2)cc1 the results were SENP7 inh inactive, HSP90 refold inh 19, SENP8 block-1 inactive, SENP6 block inactive, SENP1 FRET inh inactive, SENP8 block-2 inactive, HSP90 confirm inactive and luciferase ctr inactive.
For O=C(NCCc1ccccc1)c1ccc([N+](=O)[O-])cc1 the results were SENP7 inh inactive, HSP90 refold inh 23.4, SENP8 block-1 inactive, SENP6 block inactive, SENP1 FRET inh inactive, SENP8 block-2 inactive, HSP90 confirm 34.2 and luciferase ctr 29.9.
CC1CCC/C(=C\Nc2ccc(C(=O)O)cc2)C1=O (centres undefined) was read as SENP7 inh inactive, HSP90 refold inh 37, SENP8 block-1 inactive, SENP6 block inactive, SENP1 FRET inh inactive, SENP8 block-2 inactive, HSP90 confirm 61 and luciferase ctr 22.
For Cc1ccc(C(=O)OCC(=O)Nc2ccc(Cl)cn2)s1 the results were SENP7 inh inactive, SENP8 block-1 inactive, SENP6 block inactive, SENP1 FRET inh inactive and SENP8 block-2 inactive.
For COc1ccc(/C=C/C(=O)c2ccc(O)cc2)cc1CN1CCOCC1 the results were SENP7 inh inactive, HSP90 refold inh inactive, SENP8 block-1 inactive, SENP6 block inactive, SENP1 FRET inh inactive and SENP8 block-2 inactive.
Screening O=C(Nc1ccccc1)C1=C[C@@H](C2CCCCC2)C[C@@H](OCCCCO)O1 returned SENP7 inh inactive, HSP90 refold inh 26, SENP8 block-1 inactive, SENP6 block inactive, SENP1 FRET inh inactive, SENP8 block-2 inactive, HSP90 confirm 35 and luciferase ctr 28.
Cc1oc(-c2ccc3c(c2)OCCO3)cc1C(=O)NC(Cc1ccccc1)C(=O)O (centres undefined) was read as SENP7 inh inactive, HSP90 refold inh 39, SENP8 block-1 inactive, SENP6 block inactive, SENP1 FRET inh inactive, SENP8 block-2 inactive, HSP90 confirm 65 and luciferase ctr 18.
`Cc1noc(C)c1C(=O)OCC(=O)/C=C1/N(C)c2ccccc2C1(C)C` gave SENP1 FRET inh inactive and SENP8 block-2 inactive.
Screening CCOc1cc(/C=N/Nc2cccc(C(=O)O)c2)ccc1OC(=O)c1ccccc1 returned SENP7 inh inactive, HSP90 refold inh 37, SENP8 block-1 inactive, SENP6 block inactive, SENP1 FRET inh inactive, SENP8 block-2 inactive, HSP90 confirm 96 and luciferase ctr 32.
Screening Cc1nc(NC(N)=S)sc1C(=O)Nc1ccccc1 returned SENP7 inh inactive, HSP90 refold inh 19, SENP8 block-1 inactive, SENP6 block inactive, SENP1 FRET inh inactive, SENP8 block-2 inactive, HSP90 confirm 26 and luciferase ctr inactive.

Source: PubChem BioAssay (several laboratories)
